Results reported in ChEMBL document CHEMBL4049439, “Synthesis and Characterization of Tetrahydropyran-Based Bacterial Topoisomerase Inhibitors with Antibacterial Activity against Gram-Negative Bacteria” (J Med Chem, 2017).
Values after ≈ are worked out from the molar mass of the structure shown. Active and inactive are the calls of the source. No cut-off for these calls is given here.

Columns and labels:
[1] = Fraction unbound in Dunkin-Hartley guinea pig plasma administered as iv at 3 mg/kg for first 20 mins of infusion followed by 10 mg/kg for second 20 mins of infusion followed by 30 mg/kg for third 20 mins of infusion by rapid equilibrium dialysis; assay type: ADME, organism-based, Cavia porcellus
[2] = Inhibition of wild-type Escherichia coli DNA topoisomerase-4 mediated supercoiled pBR322 DNA relaxation by ethidium bromide based agarose gel electrophoresis
[3] = Terminal half-life in Wistar rat at 1 mg/kg, iv by LC-MS/MS analysis; assay type: ADME, organism-based; settings: in vivo, read-out: beta t1/2 (converted)
Summary of the method: (§1)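 Rats dosed iv at 10 mg/kg or 1 mg/kg. Dose-normalized AUC (μg·h/(mL·dose)) and its unbound counterpart derived via fraction unbound. Clearance, unbound clearance, Vdss and half-life also derived.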

[4] = Cardiotoxicity against human induced pluripotent stem cell-derived cardiomyocytes assessed as free drug concentration causing inhibition of spontaneous rhythm after 5 to 60 mins by Fluo-4 dye based fluorescence assay; assay type: toxicity; settings: cardiac muscle cell
Summary of the method: (§2)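 Spontaneous beating rhythm of human iPSC-derived cardiomyocytes monitored. Reported value is the lowest active concentration, free or total. Free/total conversion corrected for 20% serum in the test solution.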

Rattus norvegicus [5] = test: Dose normalized unbound AUC in Wistar rat at 1 mg/kg, iv by LC-MS/MS analysis; assay type: ADME, organism-based; settings: in vivo; summary of the method: as §1
Acinetobacter baumannii = test: Antibacterial activity against fluoroquinolone-resistant Acinetobacter baumannii T6474 by CLSI broth microdilution method; assay type: functional
Cavia porcellus [6] = test: Cardiotoxicity in Dunkin-Hartley guinea pig assessed as free plasma concentration causing effect on mean arterial pressure administered as iv at 3 mg/kg for first 20 mins of infusion followed by 10 mg/kg for second 20 mins of infusion followed by 30 mg/kg for third 20 mins of infusion by LC-MS/MS analysis; assay type: toxicity, organism-based; settings: in vivo
Summary of the method: (§3)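 Anesthetized guinea pigs received 3, 10 and 30 mg/kg iv over three consecutive 20 min periods. MAP, HR and ECG intervals (PR, QRS, RR, QT) recorded continuously. Blood drawn at the end of each period for drug levels. Value is the lowest plasma concentration differing from vehicle-treated animals. Free level uses unbound fraction from rapid equilibrium dialysis of guinea pig plasma.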

Escherichia coli = test: Antibacterial activity against wild-type Escherichia coli ATCC 25922 by CLSI broth microdilution method; assay type: functional
Rattus norvegicus [7] = test: Unbound clearance in Wistar rat at 1 mg/kg, iv by LC-MS/MS analysis; assay type: ADME, organism-based; settings: in vivo; summary of the method: as §1
[8] = Inhibition of wild-type Pseudomonas aeruginosa DNA gyrase supercoiling activity using relaxed pBR322 DNA as substrate by ethidium bromide based agarose gel electrophoresis
Cavia porcellus [9] = test: Cardiotoxicity in Dunkin-Hartley guinea pig assessed as free plasma concentration causing effect on QT interval administered as iv at 3 mg/kg for first 20 mins of infusion followed by 10 mg/kg for second 20 mins of infusion followed by 30 mg/kg for third 20 mins of infusion by LC-MS/MS analysis; assay type: toxicity, organism-based; settings: in vivo; summary of the method: as §3
[10] = Fraction unbound in Wistar rat plasma at 1 mg/kg, iv by rapid equilibrium dialysis; assay type: ADME, organism-based; summary of the method: as §1
Cavia porcellus [11] = test: Cardiotoxicity in Dunkin-Hartley guinea pig assessed as free plasma concentration causing effect on heart rate administered as iv at 3 mg/kg for first 20 mins of infusion followed by 10 mg/kg for second 20 mins of infusion followed by 30 mg/kg for third 20 mins of infusion by LC-MS/MS analysis; assay type: toxicity, organism-based; settings: in vivo; summary of the method: as §3
[12] = Inhibition of wild-type Pseudomonas aeruginosa DNA topoisomerase-4 mediated supercoiled pBR322 DNA relaxation by ethidium bromide based agarose gel electrophoresis
Cavia porcellus [13] = test: Cardiotoxicity in Dunkin-Hartley guinea pig assessed as free plasma concentration causing effect on QRS interval administered as iv at 3 mg/kg for first 20 mins of infusion followed by 10 mg/kg for second 20 mins of infusion followed by 30 mg/kg for third 20 mins of infusion by LC-MS/MS analysis; assay type: toxicity, organism-based; settings: in vivo; summary of the method: as §3
[14] = Inhibition of wild-type Escherichia coli DNA gyrase supercoiling activity using relaxed pBR322 DNA as substrate by ethidium bromide based agarose gel electrophoresis
[15] = Inhibition of wild-type Acinetobacter baumannii DNA topoisomerase-4 mediated supercoiled pBR322 DNA relaxation by ethidium bromide based agarose gel electrophoresis
hERG (KCNH2) [16] = molecular target: T1, hERG (KCNH2) (Homo sapiens, UniProt Q12809); test: Inhibition of human ERG assessed as reduction of K+ current at 30 uM
T1 sequence (Q12809 whole entry): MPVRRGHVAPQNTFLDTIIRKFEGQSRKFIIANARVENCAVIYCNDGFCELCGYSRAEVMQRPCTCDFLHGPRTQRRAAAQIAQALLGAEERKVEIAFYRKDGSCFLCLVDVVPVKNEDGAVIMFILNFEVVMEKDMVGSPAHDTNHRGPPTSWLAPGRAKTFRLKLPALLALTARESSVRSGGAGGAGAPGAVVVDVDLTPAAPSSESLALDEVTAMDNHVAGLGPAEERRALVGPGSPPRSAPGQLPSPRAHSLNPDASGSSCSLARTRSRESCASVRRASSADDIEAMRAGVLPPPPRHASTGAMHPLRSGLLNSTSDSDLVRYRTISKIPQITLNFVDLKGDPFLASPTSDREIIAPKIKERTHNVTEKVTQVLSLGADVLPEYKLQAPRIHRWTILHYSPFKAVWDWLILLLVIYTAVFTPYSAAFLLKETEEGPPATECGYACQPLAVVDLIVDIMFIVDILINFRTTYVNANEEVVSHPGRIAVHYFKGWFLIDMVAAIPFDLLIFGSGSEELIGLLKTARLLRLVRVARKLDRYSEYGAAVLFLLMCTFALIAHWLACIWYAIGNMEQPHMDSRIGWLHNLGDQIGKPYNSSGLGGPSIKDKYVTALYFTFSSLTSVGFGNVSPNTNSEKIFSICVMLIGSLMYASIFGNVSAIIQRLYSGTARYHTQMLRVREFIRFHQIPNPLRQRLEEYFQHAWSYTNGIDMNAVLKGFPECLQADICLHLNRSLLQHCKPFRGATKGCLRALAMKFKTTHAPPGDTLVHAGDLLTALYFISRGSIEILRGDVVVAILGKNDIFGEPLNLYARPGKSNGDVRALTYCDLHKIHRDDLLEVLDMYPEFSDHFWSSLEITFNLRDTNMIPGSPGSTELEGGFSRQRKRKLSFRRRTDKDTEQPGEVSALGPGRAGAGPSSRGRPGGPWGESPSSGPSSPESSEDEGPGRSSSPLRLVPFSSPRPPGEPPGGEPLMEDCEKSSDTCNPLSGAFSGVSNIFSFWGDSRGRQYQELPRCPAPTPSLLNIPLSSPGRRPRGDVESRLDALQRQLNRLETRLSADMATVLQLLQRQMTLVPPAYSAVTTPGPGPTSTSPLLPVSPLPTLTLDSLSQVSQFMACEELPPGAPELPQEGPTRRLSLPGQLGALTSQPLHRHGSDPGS
Summary of the method: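 hERG K+ channel current reduction measured at 30 μM compound concentration.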

Pseudomonas aeruginosa = test: Antibacterial activity against Pseudomonas aeruginosa ATCC 27853 by CLSI broth microdilution method; assay type: functional
[17] = Clearance in Wistar rat at 1 mg/kg, iv by LC-MS/MS analysis; assay type: ADME, organism-based; settings: in vivo; summary of the method: as §1
[18] = Lipophilicity, log D of the compound at pH 7.4; assay type: physicochemical; settings: buffer
Rattus norvegicus [19] = test: Dose normalized AUC in Wistar rat at 1 mg/kg, iv by LC-MS/MS analysis; assay type: ADME, organism-based; settings: in vivo
[20] = molecular target: Voltage-gated inwardly rectifying potassium channel KCNH2 (Homo sapiens, UniProt Q12809); test: (§4) Inhibition of human ERG assessed as reduction of K+ current
Chain of Voltage-gated inwardly rectifying potassium channel KCNH2 (Q12809 whole entry): as above

hERG (KCNH2) [21] = molecular target: T1, hERG (KCNH2); test: as §4; settings: human
Staphylococcus aureus [22] = test: Antibacterial activity against Staphylococcus aureus ATCC 29213 by CLSI broth microdilution method; assay type: functional
[23] = Cardiotoxicity against human induced pluripotent stem cell-derived cardiomyocytes assessed as total drug concentration causing effect on spontaneous rhythm after 5 to 60 mins by Fluo-4 dye based fluorescence assay; assay type: toxicity; settings: cardiac muscle cell; summary of the method: as §2
[24] = Volume of distribution at steady state in Wistar rat at 1 mg/kg, iv by LC-MS/MS analysis; assay type: ADME, organism-based; settings: in vivo, read-out: Vdss
Summary of the method: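 Rats received a single intravenous dose of 10 or 1 mg/kg depending on the compound. Clearance, unbound clearance, Vdss, terminal half-life and dose-normalized AUC were derived from plasma exposure, with unbound fraction (fu) reported for this species.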

[25] = Inhibition of wild-type Acinetobacter baumannii DNA gyrase supercoiling activity using relaxed pBR322 DNA as substrate by ethidium bromide based agarose gel electrophoresis
Cavia porcellus [26] = test: Cardiotoxicity in Dunkin-Hartley guinea pig assessed as free plasma concentration causing effect on PR interval administered as iv at 3 mg/kg for first 20 mins of infusion followed by 10 mg/kg for second 20 mins of infusion followed by 30 mg/kg for third 20 mins of infusion by LC-MS/MS analysis; assay type: toxicity, organism-based; settings: in vivo; summary of the method: as §3
Mus musculus [27] = test: Dose normalized AUC in NMRI mouse at 10 mg/kg, iv by LC-MS/MS analysis; assay type: ADME, organism-based; settings: in vivo
Staphylococcus aureus [28] = test: Antibacterial activity against methicillin/quinolone-resistant Staphylococcus aureus A-1171 by CLSI broth microdilution method; assay type: functional
[29] = Terminal half-life in NMRI mouse at 10 mg/kg, iv by LC-MS/MS analysis; assay type: ADME, organism-based; settings: in vivo, read-out: beta t1/2 (converted)
Summary of the method: (§5)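 Mice dosed iv at 10 mg/kg or sc at 120 mg/kg. AUC normalized to dose (μg·h/(mL·dose)). Unbound AUC derived using fraction unbound. Clearance, Vdss and terminal half-life also derived.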

[30] = Fraction unbound in NMRI mouse at 10 mg/kg, iv by rapid equilibrium dialysis; assay type: ADME, organism-based; settings: plasma; summary of the method: as §5
Staphylococcus aureus [31] = test: Antibacterial activity against methicillin/quinolone-resistant Staphylococcus aureus A-1171 infected in cyclophosphamide-induced neutropenic NMRI mouse model assessed as log reduction in colony forming units in thighs at 40 mg/kg, sc treated 2 hrs post infection measured 22 hrs post dose; assay type: functional
Summary of the method: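 Neutropenic murine thigh infection with MRSA. A single subcutaneous dose of 40 mg/kg was given. Thigh CFU were counted 24 h postinfection (22 h post-treatment). The net change in bacterial load is given in log units relative to CFU at the start of treatment.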

Klebsiella pneumoniae [32] = test: Antibacterial activity against Klebsiella pneumoniae ATCC 43816 infected in cyclophosphamide-induced neutropenic NMRI mouse model assessed as reduction in colony forming units in thighs at 30 mg/kg, sc treated 2 hrs post infection measured 5.5 hrs post dose; assay type: functional, organism-based
Summary of the method: (§6)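 Neutropenic murine thigh infection with a K. pneumoniae strain, single subcutaneous dose. Thigh CFU read 7.5 h post-infection (5.5 h after treatment, covering the dosing interval). Net log change computed against CFU at start of treatment.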

Mus musculus [33] = test: Dose normalized unbound AUC in NMRI mouse at 10 mg/kg, iv by LC-MS/MS analysis; assay type: ADME, organism-based; settings: in vivo; summary of the method: as §5
Klebsiella pneumoniae [34] = test: Antibacterial activity against Klebsiella pneumoniae ATCC 43816 by CLSI broth microdilution method; assay type: functional
Staphylococcus aureus [35] = test: Antibacterial activity against methicillin-sensitive Staphylococcus aureus A-1178 infected in cyclophosphamide-induced neutropenic NMRI mouse model assessed as log reduction in colony forming units in thighs at 40 mg/kg, sc treated 2 hrs post infection measured 22 hrs post dose; assay type: functional
Summary of the method: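 Neutropenic mouse thigh model infected with a methicillin-sensitive S. aureus strain, subcutaneous dosing. Thigh CFU measured 24 h post-infection (22 h post-treatment). Net log reduction given against CFU at treatment start.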

Klebsiella pneumoniae [36] = test: Antibacterial activity against Klebsiella pneumoniae ATCC 43816 infected in cyclophosphamide-induced neutropenic NMRI mouse model assessed as log reduction in colony forming units in thighs at 90 mg/kg, sc treated 2 hrs post infection measured 5.5 hrs post dose; assay type: functional; summary of the method: as §6
Staphylococcus aureus [37] = test: Antibacterial activity against methicillin-sensitive Staphylococcus aureus A-1178 by CLSI broth microdilution method; assay type: functional
[38] = Volume of distribution at steady state in NMRI mouse at 10 mg/kg, iv by LC-MS/MS analysis; assay type: ADME, organism-based; settings: in vivo, read-out: Vdss
Summary of the method: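 Mice received a single dose of 10 mg/kg intravenously, or 120 mg/kg subcutaneously for one compound. Clearance, Vdss, half-life, unbound fraction and dose-normalized AUC were derived from plasma exposure.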

COc1ccc2ccc(=O)n(C[C@H](O)[C@@H]3CC[C@@H](NCc4ccc5c(n4)NC(=O)CO5)CO3)c2n1
fraction unbound at 20 min [1]: 0.43
IC50 [2]: 30 nM
half-life [3]: 1 h
Drug uptake(free) [4]: 0.86 µM
fAUC/dose (Rattus norvegicus [5]): 63 µg·h/mL
MIC (Acinetobacter baumannii): ≤ 0.03 µg/mL
Cp(f) (Cavia porcellus [6]): 21 µM
MIC (Escherichia coli): 0.5 µg/mL (≈ 1.04 µM)
CL free (Rattus norvegicus [7]): 263 mL/min/kg
IC50 [8]: 125 nM
Cp(f) (Cavia porcellus [9]): 1.5 µM
fraction unbound [10]: 0.167
Cp(f) (Cavia porcellus [11]): 6 µM
IC50 [12]: 30 nM
Cp(f) (Cavia porcellus [13]): 21 µM
IC50 [14]: 125 nM
IC50 [15]: 125 nM
inhibition at 30 µM (hERG (KCNH2) [16]): 71%
MIC (Pseudomonas aeruginosa): 8 µg/mL (≈ 16.6 µM)
clearance [17]: 44 mL/min/kg
logD [18]: 2
AUC/dose (Rattus norvegicus [19]): 378 ng·h/mL
IC50 [20]: 15000 nM
IC20 (hERG (KCNH2) [21]): 3700 nM
MIC (Staphylococcus aureus [22]): ≤ 0.03 µg/mL
Drug uptake [23]: 1.4 µM
Vd [24]: 2.5 L/kg
IC50 [25]: 125 nM
Cp(f) (Cavia porcellus [26]): > 21 µM

COc1ccc2ncc(F)c(CC(N)[C@@H]3CC[C@@H](NCc4ccc5c(n4)NC(=O)CO5)CO3)c2n1 (mixture of isomers)
IC50 [2]: 30 nM
AUC/dose (Mus musculus [27]): 260 ng·h/mL
MIC (Staphylococcus aureus [28]): 0.03 µg/mL
half-life [29]: 1.2 h
MIC (Acinetobacter baumannii): 0.25 µg/mL
MIC (Escherichia coli): 0.25 µg/mL
IC50 [8]: 30 nM
IC50 [12]: 30 nM
fraction unbound [30]: 0.154
Activity (Staphylococcus aureus [31]): 1 log10CFU
IC50 [14]: 125 nM
IC50 [15]: 30 nM
Activity (Klebsiella pneumoniae [32]): inactive
MIC (Pseudomonas aeruginosa): 4 µg/mL
fAUC/dose (Mus musculus [33]): 40 µg·h/mL
MIC (Klebsiella pneumoniae [34]): 0.125 µg/mL
Activity (Staphylococcus aureus [35]): 2 log10CFU
MIC (Staphylococcus aureus [22]): 0.03 µg/mL
Activity (Klebsiella pneumoniae [36]): 1 log10CFU
MIC (Staphylococcus aureus [37]): 0.06 µg/mL
Vd [38]: 6 L/kg
IC50 [25]: 125 nM
